Screening results: PubChem, Johns Hopkins Ion Channel Center
A selection: hits, their analogues and other compounds. The true share with any hit is near 2.3%.
TRPC4 act: activators of mouse TRPC4 channel, primary screen, Fluo4 calcium, HEK293 TRPC4beta/mu-opioid cells | B-score at 10 µM | 310,000 tested, 0.49% active | Short transient receptor potential channel 4 (Mus musculus), Q9QUQ5 | Fluo4 calcium fluorescence; stronger effect = higher value | AID 2237, 2010;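 active = B-score above 5 SD of library B-scores, and initial fluorescence ratio not above library mean plus 5 SD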;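 note: positive B-score marks a calcium rise read as TRPC4 activation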
Target sequence (Q9QUQ5 whole entry, looked up): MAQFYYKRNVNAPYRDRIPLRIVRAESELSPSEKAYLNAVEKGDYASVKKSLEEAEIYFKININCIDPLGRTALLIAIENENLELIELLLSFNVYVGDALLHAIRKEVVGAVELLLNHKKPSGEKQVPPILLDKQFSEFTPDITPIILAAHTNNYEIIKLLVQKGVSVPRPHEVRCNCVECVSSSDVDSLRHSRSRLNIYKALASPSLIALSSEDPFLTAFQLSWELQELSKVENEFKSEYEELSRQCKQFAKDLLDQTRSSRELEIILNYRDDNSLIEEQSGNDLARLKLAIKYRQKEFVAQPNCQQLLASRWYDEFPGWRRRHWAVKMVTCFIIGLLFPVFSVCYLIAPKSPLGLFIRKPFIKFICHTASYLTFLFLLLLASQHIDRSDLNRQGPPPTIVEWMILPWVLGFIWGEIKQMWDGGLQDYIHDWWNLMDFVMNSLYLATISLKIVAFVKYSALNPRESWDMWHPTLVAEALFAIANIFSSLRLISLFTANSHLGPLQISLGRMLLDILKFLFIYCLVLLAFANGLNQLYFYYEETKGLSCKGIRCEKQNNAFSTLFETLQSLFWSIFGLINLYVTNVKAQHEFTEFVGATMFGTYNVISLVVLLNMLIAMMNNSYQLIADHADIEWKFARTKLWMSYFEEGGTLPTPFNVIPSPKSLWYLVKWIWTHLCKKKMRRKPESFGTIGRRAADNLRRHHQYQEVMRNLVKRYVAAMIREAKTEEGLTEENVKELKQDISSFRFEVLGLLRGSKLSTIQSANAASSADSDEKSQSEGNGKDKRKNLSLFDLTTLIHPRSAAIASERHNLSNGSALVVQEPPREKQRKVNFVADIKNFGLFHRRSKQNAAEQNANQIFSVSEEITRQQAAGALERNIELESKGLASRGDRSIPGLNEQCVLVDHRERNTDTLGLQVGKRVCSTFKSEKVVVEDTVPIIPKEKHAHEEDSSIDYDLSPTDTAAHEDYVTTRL
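System – HEK293 cells stably co-expressing mouse TRPC4beta and mu-opioid receptor · Signal – Fluo4 calcium-sensitive dye fluorescence, kinetic, 1 Hz baseline · Benchmarks – buffer (low) and maximal DAMGO (high) · Read-out – B score of integrated fluorescence ratio per well · Incubation – dye loading 45 min room temperature, 110 s kinetic read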
TRPC6 inh: mouse TRPC6 channel inhibitors, primary screen, cell-based, HEK293, membrane potential dye; AID 2553, 2010; Short transient receptor potential channel 6 (Mus musculus), Q61143; 310,000 tested, 1.1% active; ACh-evoked depolarization; stronger effect = lower value; B-score at 10 µM;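 active = B-score under library mean minus 3 SD, initial fluorescence not abnormally high, positive integrated signal ratio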;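 note: B-score derived from integrated fluorescence ratio over the kinetic read; more negative B-score means stronger inhibition of depolarization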
TRPC4 inh: inhibitors of mouse TRPC4 channel, primary screen, Fluo4 calcium, HEK293 TRPC4beta/mu-opioid cells | DAMGO-evoked Fluo4 calcium flux; stronger effect = lower value | B-score at 10 µM | 300,000 tested, 0.39% active | AID 2247, 2010;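 active = B-score over 3 SD under the library average, no early fluorescence shift, positive overall ratio signal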
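Material: HEK293 cells with stable TRPC4beta plus mu-opioid receptor expression / Probe or stimulus: DAMGO in two steps, submaximal then maximal / Compound: single concentration per test compound / Technique: kinetic Fluo4 fluorescence imaging of calcium influx / Read-out: per-well B score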
TRPC6 activator: mouse TRPC6 channel activators, primary screen, cell-based, HEK293, membrane potential dye; Short transient receptor potential channel 6 (Mus musculus), Q61143; HEK293-TRPC6 membrane potential dye fluorescence; stronger effect = higher value; B-score at 10 µM; 310,000 tested, 0.13% active;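 active = B-score of the integrated fluorescence ratio above library mean plus 3 SD, and starting fluorescence ratio within library mean plus 5 SD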;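 note: higher score means more depolarization so channel activation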
TRPC4 potent: positive allosteric modulators of TRPC4, primary screen, cell-based, mouse TRPC4beta, HEK293 mu-opioid, Fluo-4 calcium | 310,000 tested, 0.42% active | Short transient receptor potential channel 4 (Mus musculus), Q9QUQ5 | DAMGO EC20, Fluo-4 Ca2+ flux; stronger effect = higher value | B-score at 10 µM;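 active = B-score of calcium response area above 5 SD of library B-scores, with initial fluorescence ratio within 5 SD of library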;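 note: B-score of integrated fluorescence ratio over time as area under calcium response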
TRPC4 spec 2: second check of whether TRPC6 inhibitors also affect mouse TRPC4. shares compounds with TRPC6 inh. HEK293 TRPC4/MOR, membrane potential dye fluorescence; channel activated by saturating DAMGO dose. inhibition, % at 10 µM. 920 tested, 42% active. AID 2776;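 active = compounds whose fluorescence signal differed from control wells by over 3 SD, either direction, in both duplicate plates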
TRPC4 spec: mouse TRPC4 modulation by TRPC6 hits, confirmation, selectivity assay for TRPC6 inhibitor project, cell-based, HEK293 TRPC4/mu-opioid, membrane potential dye; shares compounds with TRPC6 inh; membrane potential fluorescence; activity change, negative = inhibition, % at 10 µM; 920 tested, 61% active;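 active = rise or fall in signal beyond 3 SD of buffer-only wells in both replicate plates, either sign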;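 note: integrated kinetic ratio of fluorescence range over baseline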
HEK293 MPD ctr 2-1: nonspecific membrane potential effects, parental HEK293, confirmation, counter-screen for TRPC6 inhibitor project, cell-based, second counter screen. shares compounds with TRPC6 inh. 920 tested, 31% active. signal change vs control, % at 10 µM. parental HEK293 membrane potential dye fluorescence; maximal acetylcholine challenge after compound addition;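 active = membrane potential signal moving either way by over 3 SD of the maximum-effect control, in both duplicate plates, meaning non-specific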
HEK293 MPD ctr-1: membrane potential modulation in parental HEK293, confirmation, counter-screen for TRPC6 inhibitor project, cell-based | shares compounds with TRPC6 inh | parental HEK293 membrane potential dye fluorescence | membrane potential signal change, % at 10 µM | 920 tested, 60% active | AID 2780, 2010;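 active = membrane potential signal shifting up or down by more than 3 SD of buffer-only wells, on both duplicate plates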
HEK293 MPD ctr-2: parental HEK293 membrane potential modulation, confirmation, counter-screen for TRPC6 modulator project, cell-based. shares compounds with TRPC6 inh. membrane potential dye fluorescence. membrane potential signal change, % at 10 µM. 2,400 tested, 51% active. AID 488924, 2010;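 active = membrane potential signal moves up or down beyond 5 SD from buffer-only wells, on both duplicate plates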
HEK293 MPD ctr 2-2: second counter-screen for TRPC6 modulators: effect in parental HEK293 cells; shares compounds with TRPC6 inh; membrane potential dye fluorescence; after compound, maximal acetylcholine stimulation; inhibition, % at 10 µM; 2,400 tested, 14% active; AID 488926;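 active = membrane potential signal drops by more than 5 SD from the mean control signal, in both duplicate plates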;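 note: plate controls were acetylcholine ECmax control wells for no effect and buffer only wells for full effect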
TRPC4 ctr mod: TRPC4 modulation by TRPC6 hit compounds, confirmation, selectivity assay for TRPC6 modulator project, cell-based, HEK293 TRPC4/mu-opioid, membrane potential dye, mouse; shares compounds with TRPC6 inh; membrane potential fluorescence; percent change from control (negative = decrease, positive = increase), % at 10 µM; 2,400 tested, 69% active; AID 488927, 2010;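 active = membrane potential signal moved up or down beyond 5 SD of buffer control wells, in both duplicate plates, actives on both sides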;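 note: plate controls were assay buffer wells for no effect and DAMGO maximal-effect wells for full effect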
TRPC4 ctr inh 2: mouse TRPC4 off-target activity of TRPC6 modulators, second screen. inhibition, % at 10 µM. 2,400 tested, 55% active. shares compounds with TRPC6 inh. AID 488928. HEK293 TRPC4/mu-opioid, membrane potential dye fluorescence; stimulated with maximal-effect DAMGO;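 active = drop in membrane potential signal beyond 5 SD of the control wells in both duplicate plates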;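 note: TRPC4 counter screen for TRPC6 hits run under conditions tuned for TRPC6 not TRPC4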
TRPC6 block conf: mouse TRPC6 channel inhibitors, confirmation, HEK293 cells, membrane potential dye, duplicate | AID 488960, 2010 | shares compounds with TRPC6 inh | ACh-evoked depolarization | inhibition, % at 10 µM | 3,300 tested, 43% active;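 active = fluorescence ratio falls more than 5 SD below the full-stimulation control mean, in both duplicate runs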;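 note: integrated fluorescence ratio of peak minus minimum over baseline after agonist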
TRPC6 act conf: mouse TRPC6 channel activators, confirmation, HEK293 cells, membrane potential dye, duplicate. 2,800 tested, 11% active. HEK293-TRPC6 membrane potential dye fluorescence, FDSS. shares compounds with TRPC6 inh. activation, % at 10 µM;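 active = ratio signal rise beyond 5 SD above unstimulated control wells' mean, seen in both duplicate runs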;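 note: plate controls were buffer EC0 wells for no effect and acetylcholine ECmax response for full effect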
* marks the source's active call; other numbers are inactive results.

`Cc1ccc(NCc2nnc(SCC(=O)Nc3ccccc3)n2CC2CCCO2)c(C)c1` (stereo not given) gave TRPC4 act inactive, TRPC6 inh inactive, TRPC4 inh inactive, TRPC6 activator inactive and TRPC4 potent inactive.
COc1cc2c(cc1OC)C(C)N(C(=O)c1cc3c(s1)-c1ccccc1OC3)CC2 (stereo not given) was read as TRPC4 act inactive, TRPC6 inh inactive, TRPC4 inh inactive, TRPC6 activator inactive and TRPC4 potent inactive.
Screening CC(=O)Nc1ccc(S(=O)(=O)NC2(C(F)(F)F)NC(=O)N(c3ccc(C)cc3)C2=O)cc1 (stereo not given) returned TRPC4 act inactive, TRPC6 inh inactive, TRPC4 inh inactive, TRPC6 activator inactive and TRPC4 potent inactive.
Screening CCC(C)(C(=O)NC1CCCC1)N(Cc1cccs1)C(=O)c1ccccn1 (stereo not given) returned TRPC4 act inactive, TRPC6 inh inactive, TRPC4 inh inactive, TRPC6 activator inactive and TRPC4 potent inactive.
For Cc1nn2c(NCCN(C)C)c3c(nc2c1-c1ccccc1)CCCC3 the results were TRPC4 act inactive, TRPC6 inh -7.3*, TRPC4 inh inactive, TRPC6 activator inactive, TRPC4 potent inactive, HEK293 MPD ctr-2 -192%*, HEK293 MPD ctr 2-2 inactive, TRPC4 ctr mod -36%*, TRPC4 ctr inh 2 52%*, TRPC6 block conf 48%* and TRPC6 act conf inactive.
`COc1ccc(C(=O)C2CCCN(Cc3cccn3-c3nccs3)C2)cc1OC` (stereo not given) gave TRPC4 act inactive, TRPC6 inh -5.2*, TRPC4 inh inactive, TRPC6 activator inactive, TRPC4 potent inactive, HEK293 MPD ctr-2 inactive, HEK293 MPD ctr 2-2 inactive, TRPC4 ctr mod inactive, TRPC4 ctr inh 2 68%*, TRPC6 block conf inactive and TRPC6 act conf inactive.
`CC(C)(C)OC(=O)NC1CC2CCCC(C1)N2Cc1ccccc1` (stereo not given) gave TRPC4 act inactive, TRPC6 inh -5.6*, TRPC4 inh inactive, TRPC6 activator inactive, TRPC4 potent inactive, HEK293 MPD ctr-2 inactive, HEK293 MPD ctr 2-2 88%*, TRPC4 ctr mod 14%*, TRPC4 ctr inh 2 29%* and TRPC6 block conf 74%*.
CC(C)NC(=O)c1sc(=S)n2c1[nH]c(=O)c1ccc(C(=O)NCCc3ccc(Cl)cc3)cc12 was read as TRPC4 act inactive, TRPC6 inh inactive, TRPC4 inh inactive, TRPC6 activator inactive and TRPC4 potent inactive.
`O=C(NCCCN1CCCC1=O)c1ccc(S(=O)(=O)Nc2ccccc2F)cc1` gave TRPC4 act inactive, TRPC6 inh inactive, TRPC4 inh inactive, TRPC6 activator inactive and TRPC4 potent inactive.
Screening O=[N+]([O-])c1ccc(/C=N/Nc2nc(N3CCCCC3)nc(N3CCCCC3)n2)cc1 returned TRPC4 act inactive, TRPC6 inh -6*, TRPC4 inh inactive, TRPC6 activator inactive, TRPC4 potent inactive, HEK293 MPD ctr-2 inactive, HEK293 MPD ctr 2-2 inactive, TRPC4 ctr mod inactive, TRPC4 ctr inh 2 inactive, TRPC6 block conf inactive and TRPC6 act conf inactive.
Screening COc1ccc(CCNC(=O)CC(c2ccccc2)c2cc(C)ccc2O)cc1OC (stereo not given) returned TRPC4 act inactive, TRPC6 inh inactive, TRPC4 inh inactive, TRPC6 activator inactive and TRPC4 potent inactive.
Screening N#Cc1c(N2CCCC(O)C2)nc(N)c2c(N)nc3c(c12)CC(=O)N3C12CC3CC(CC(C3)C1)C2 (stereo not given) returned TRPC4 act inactive, TRPC6 inh -6.1*, TRPC4 inh inactive, TRPC6 activator inactive, TRPC4 potent inactive, HEK293 MPD ctr-2 inactive, HEK293 MPD ctr 2-2 inactive, TRPC4 ctr mod inactive, TRPC4 ctr inh 2 inactive, TRPC6 block conf inactive and TRPC6 act conf inactive.
For CN1CCN(CC(=O)Nc2ccc(OC(F)(F)F)cc2)CC1 the results were TRPC4 act inactive, TRPC6 inh inactive, TRPC4 inh inactive, TRPC6 activator inactive and TRPC4 potent inactive.
